# Test results from article PMC6970276 (OncoTargets and therapy, 2020).
# How the values were obtained:
# [1] = Biodistribution in tumor-bearing nude mice; type: in vivo; settings: for tissue uptake at 4 h / tissue uptake at 12 h / tissue uptake at 24 h / tissue uptake at 48 h: female, nude, mouse, iv, 1.85 MBq, total radioactivity; for Tumor/Blood: ratio, n=3
# In short: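 Female nude mice bearing subcutaneous K1 tumours (5 × 10^6 cells, right forelimb), used once tumours exceeded 1 cm3. The 177Lu-labelled test compound (1.85 MBq in 100 μL) was injected into the tail vein, n = 3 per time point. Mice were killed at 4, 12, 24 and 48 h. Blood, tumour and organs (including brain, bone, heart) were weighed and gamma-counted. %ID/g = tissue counts/(injected counts × tissue mass) × 100%.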
# [2] = Stability test of purified probes in human serum; type: in vitro ADME; settings: 48 h, purified probe, radio-TLC, saline/acetone 1:1, Figure 2
# In short: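 Purified 177Lu-labelled probes were held at room temperature and in human serum. Radiochemical purity was sampled at 1, 4, 12, 24 and 48 h by radio-TLC, developed in saline/acetone 1:1 (v/v) and read on a TLC imaging scanner.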
# [3] = system: K1 cells; assay: In vitro retention assay in K1 cells; type: cell-based; settings: 6 hrs loading, medium replaced, 2, 4, 6 and 8 hrs, γ-counter
# [4] = system: K1 xenografts; assay: SPECT/CT imaging of K1 xenografts; type: in vivo, nude mice; settings: SPECT ROI, 24h after tail vein injection of 37 MBq; tumor-bearing mouse
# In short: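 Female nude mice bearing K1 xenografts (over 1 cm3) received 37 MBq of the 177Lu-labelled test compound in 100 μL by tail vein. Static SPECT/CT imaging at 4, 12, 24 and 48 h, prone: high-energy collimation, 113 and 208 keV peaks, 256 × 256 matrix, 10-min acquisitions. T/NT was calculated from regions of interest. CT fusion was done at the clearest time point.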
# [5] = system: K1 xenografts; assay: Therapeutic evaluation in tumor-bearing nude mice; type: in vivo
# In short: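 K1 xenograft-bearing nude mice, randomised into three groups (n = 5). Each group received tail-vein injections (100 μL) every 4 days, three times: radiolabelled test compound (11.1 MBq/5 μg), unlabelled test compound (5 μg) or 0.9% saline. Followed for 45 days. Tumour volume = a × b²/2 (long, short diameters). Growth curves compared by repeated-measures analysis, survival by log-rank test.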
smiles,measurement,setting,value
"Cc1cn(CC(=O)N(CCNC(=O)COCCOCCNC(=O)COCCOCCNC(=O)CN2CCN(CC(=O)O)CCN(CC(=O)O)CCN(CC(=O)O)CC2)CC(=O)NCCN(CC(=O)NCCN(CC(=O)NCCN(CC(=O)NCCN(CC(=O)NCCN(CC(=O)NCCN(CC(=O)NCCN(CC(=O)NCCN(CC(=O)NCCN(CC(N)=O)C(=O)Cn2cnc3c(N)ncnc32)C(=O)Cn2cnc3c(N)ncnc32)C(=O)Cn2cnc3c(=O)[nH]c(N)nc32)C(=O)Cn2cnc3c(N)ncnc32)C(=O)Cn2ccc(N)nc2=O)C(=O)Cn2cnc3c(=O)[nH]c(N)nc32)C(=O)Cn2cc(C)c(=O)[nH]c2=O)C(=O)Cn2cnc3c(=O)[nH]c(N)nc32)C(=O)Cn2cnc3c(N)ncnc32)c(=O)[nH]c1=O [^177Lu-asPNA, ^177Lu-DOTA-anti-CITED1-PNA, metal not drawn]",tissue uptake at 4 h,[1]; bone,2.58 ± 0.63 %ID/g
same,tissue uptake at 12 h,[1]; bone,1.51 ± 0.55 %ID/g
same,tissue uptake at 24 h,[1]; bone,1.03 ± 0.68 %ID/g
same,tissue uptake at 48 h,[1]; bone,0.52 ± 0.23 %ID/g
same,tissue uptake at 4 h,[1]; brain,1.53 ± 0.68 %ID/g
same,tissue uptake at 12 h,[1]; brain,0.42 ± 0.36 %ID/g
same,tissue uptake at 24 h,[1]; brain,0.39 ± 0.77 %ID/g
same,tissue uptake at 48 h,[1]; brain,0.33 ± 0.59 %ID/g
same,tissue uptake at 4 h,[1]; heart,3.67 ± 0.82 %ID/g
same,tissue uptake at 12 h,[1]; heart,3.33 ± 0.25 %ID/g
same,tissue uptake at 24 h,[1]; heart,1.53 ± 0.36 %ID/g
same,tissue uptake at 48 h,[1]; heart,0.54 ± 0.39 %ID/g
same,tissue uptake at 4 h,[1]; intestines,4.92 ± 0.45 %ID/g
same,tissue uptake at 12 h,[1]; intestines,3.17 ± 1.5 %ID/g
same,tissue uptake at 24 h,[1]; intestines,3.03 ± 0.87 %ID/g
same,tissue uptake at 48 h,[1]; intestines,0.85 ± 0.27 %ID/g
same,tissue uptake at 4 h,[1]; kidney,13.8 ± 1.46 %ID/g
same,tissue uptake at 12 h,[1]; kidney,5.96 ± 1.32 %ID/g
same,tissue uptake at 24 h,[1]; kidney,2.06 ± 0.49 %ID/g
same,tissue uptake at 48 h,[1]; kidney,0.87 ± 0.41 %ID/g
same,tissue uptake at 4 h,[1]; liver,13.2 ± 1.26 %ID/g
same,tissue uptake at 12 h,[1]; liver,2.42 ± 0.13 %ID/g
same,tissue uptake at 24 h,[1]; liver,1.81 ± 0.41 %ID/g
same,tissue uptake at 48 h,[1]; liver,1.53 ± 0.23 %ID/g
same,tissue uptake at 4 h,[1]; lung,4.21 ± 0.27 %ID/g
same,tissue uptake at 12 h,[1]; lung,1.86 ± 0.87 %ID/g
same,tissue uptake at 24 h,[1]; lung,1.66 ± 0.52 %ID/g
same,tissue uptake at 48 h,[1]; lung,1.07 ± 0.41 %ID/g
same,tissue uptake at 4 h,[1]; muscle,2.13 ± 0.37 %ID/g
same,tissue uptake at 12 h,[1]; muscle,1.21 ± 0.69 %ID/g
same,tissue uptake at 24 h,[1]; muscle,0.99 ± 0.21 %ID/g
same,tissue uptake at 48 h,[1]; muscle,0.75 ± 0.18 %ID/g
same,tissue uptake at 4 h,[1]; spleen,11 ± 1.07 %ID/g
same,tissue uptake at 12 h,[1]; spleen,4.62 ± 0.58 %ID/g
same,tissue uptake at 24 h,[1]; spleen,2.07 ± 0.62 %ID/g
same,tissue uptake at 48 h,[1]; spleen,1.14 ± 0.14 %ID/g
same,tissue uptake at 4 h,[1]; stomach,4.92 ± 0.26 %ID/g
same,tissue uptake at 12 h,[1]; stomach,2.34 ± 0.42 %ID/g
same,tissue uptake at 24 h,[1]; stomach,2.05 ± 1.03 %ID/g
same,tissue uptake at 48 h,[1]; stomach,0.58 ± 0.27 %ID/g
same,tissue uptake at 4 h,[1]; tumor,5.78 ± 0.87 %ID/g
same,tissue uptake at 12 h,[1]; tumor,5.47 ± 1.03 %ID/g
same,tissue uptake at 24 h,[1]; tumor,4.93 ± 0.47 %ID/g
same,tissue uptake at 48 h,[1]; tumor,3.05 ± 0.66 %ID/g
same,tissue uptake at 4 h,[1]; whole blood,9.45 ± 1.1 %ID/g
same,tissue uptake at 12 h,[1]; whole blood,5.76 ± 0.46 %ID/g
same,tissue uptake at 24 h,[1]; whole blood,1.98 ± 0.41 %ID/g
same,tissue uptake at 48 h,[1]; whole blood,1.77 ± 0.99 %ID/g
same,Tumor/Blood,"[1]; 4h after tail vein injection of 1.85 MBq, tumor-bearing nude mice",0.61±1.24
same,Tumor/Blood,"[1]; 12h after tail vein injection of 1.85 MBq, tumor-bearing nude mice",0.95±0.97
same,blood-brain barrier passage (brain tissue uptake),"[1]; tumor-bearing nude mice, from radioactive marker uptake in brain tissue",could not cross the blood-brain barrier
same,Radiochemical purity (%),[2],above 91%
same,cellular retention,[3],remains in these cells for an extended period of time
same,T/NT (target/non-target) value,[4],5.11
same,tumor growth rate and volume vs asPNA and saline groups,"[5]; 18 days after injection, n = 5, volume a × b^2/2",about two-fold smaller
same,median survival time longer than those of the other two groups,"[5]; vs asPNA and saline groups, n = 5",at least 13 days
